Assay [1] addresses Sterol O-acyltransferase 1 (Oryctolagus cuniculus). As to the kind of experiment: In vitro inhibition of rabbit intestinal acyl coenzyme A:cholesterol acyltransferase using [1-14C]oleolyl-CoA.
The species named for assay [2] is Rattus norvegicus. As to the kind of experiment: Percent change in total cholesterol in cholic acid (0.5%)-cholesterol (1.5%)-peanut oil (5.5%)-fed rats. The class given is functional. The essentials:
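Acute screen: rats given a single gavage dose, 50 mg/kg standard unless noted, suspended in carboxymethylcellulose plus Tween-20 in water, then a single high-fat, high-cholesterol meal (0.5% cholic acid, 1.5% cholesterol, 5.5% peanut oil). Overnight rise in plasma total cholesterol measured as % change versus control. Stomachs checked for food. ANOVA with Fisher's multiple range test, p<0.05.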

Regarding `CC(C)c1cccc(C(C)C)c1NC(=O)NCC(NC(=O)c1cnccn1)c1ccccc1` (stereo unspecified), in assay [1], the IC50 (commonly the concentration that inhibits the measured activity by half) was 440 nM. Further, the Change in assay [2] is recorded as -19%.
For `CC(C)c1cccc(C(C)C)c1OC(=O)NCC(NC(=O)OC(C)(C)C)c1ccccc1` (single isomer, unassigned; (-)), in that order: 430 nM and 20%.
For `CC(C)c1cccc(C(C)C)c1NC(=O)NCC(NCc1ccccc1)c1ccccc1` (stereo in doubt; 9k(+)), in that order: 53 nM and -41%.
For `CCCCCNC(CNC(=O)Nc1c(C(C)C)cccc1C(C)C)c1ccccc1` (racemic) the same measures were 110 nM and -38%.
`COc1ccccc1CNC(CNC(=O)Nc1c(C(C)C)cccc1C(C)C)c1ccccc1` (single isomer, unassigned; (-)) yielded an IC50 in assay [1] of 45 nM. For the same compound, the Change in assay [2] is on record as -23%.
`CC(C)c1cccc(C(C)C)c1NC(=O)NC(CNC(=O)c1ccccc1)c1ccccc1` (stereo unspecified) showed an IC50 in assay [1] of 3600 nM.
In assay [1], `Cc1ccc(C(=O)NC(CNC(=O)Nc2c(C(C)C)cccc2C(C)C)c2ccccc2)cc1` (stereo unspecified) showed an IC50 of 350 nM. In addition, the Change in assay [2] is on record as -1%.
For `CC(C)c1cccc(C(C)C)c1NC(=O)NCC(NC(=O)c1ccncc1)c1ccccc1` (stereo unspecified) the same measures were 3200 nM and -12%.
For `COc1ccc(CNC(CCSC)CNC(=O)Nc2c(C(C)C)cccc2C(C)C)cc1` (single isomer, unassigned; (+)), in that order: 490 nM and -31%.
For `COc1ccc(CNC(CNC(=O)Nc2c(C(C)C)cccc2C(C)C)CC(C)C)cc1` (stereo unspecified), in that order: 50 nM and -32%.
`CC(C)c1cccc(C(C)C)c1NC(=O)NCC(NC(=O)c1ccc2ccccc2[n+]1[O-])c1ccccc1` (stereo unspecified) displayed an IC50 in assay [1] of 150 nM. The Change in assay [2] was -21%.
For `CC(C)c1cccc(C(C)C)c1NC(=O)NCC(NC(=O)c1ccco1)c1ccccc1` (stereo unspecified) the same measures were 440 nM and -37%.
`CC(C)c1cccc(C(C)C)c1NC(=O)OCC(NC(=O)OC(C)(C)C)c1ccccc1` (stereo unspecified): the IC50 in assay [1] was 2500 nM.
In assay [1], `CCCCCCCCCCCC(=O)NC(COC(=O)Nc1c(C(C)C)cccc1C(C)C)c1ccccc1` (stereo unspecified) yielded an IC50 of 200 nM. In assay [2], the Change is -16%.
Regarding `CC(C)c1cccc(C(C)C)c1NC(=O)NCC(NCc1ccccc1)c1ccccc1` (racemic), in assay [1], half-maximal inhibition (IC50) was put at 51 nM. In addition, the Change in assay [2] is listed as -36%.
In the case of `CCCCCCC(=O)NC(COC(=O)Nc1c(C(C)C)cccc1C(C)C)c1ccccc1` (single isomer, unassigned; (+)), half-maximal inhibition in assay [1] (IC50) was put at 5100 nM.
Take `CCCC(CCC)(CNC(=O)Nc1c(C(C)C)cccc1C(C)C)NC(=O)c1ccc(OC)cc1`: the IC50 in assay [1] stood at 90 nM. Besides, the Change in assay [2] is recorded as -25%.
For `CC(C)c1cccc(C(C)C)c1NC(=O)NCC(NC(=O)c1ccccn1)c1ccccc1` (stereo unspecified), in that order: 80 nM and -24%.
As to `CC(C)c1cccc(C(C)C)c1NC(=O)NCC(CN(Cc1ccccc1)Cc1ccccc1)c1ccccc1` (stereo unspecified), in assay [1], inhibition was half-maximal at 7600 nM (IC50).
In assay [1], `CC(C)c1cccc(C(C)C)c1NC(=O)NCC(CNC(=O)c1ccccn1)c1ccccc1` (stereo unspecified) registered an IC50 of 300 nM. Further, in assay [2], the Change is -7%.
As to `COc1ccc(C(=O)NC2(CNC(=O)Nc3c(C(C)C)cccc3C(C)C)CCCC2)cc1`, the IC50 in assay [1] came out at 500 nM. Further, the Change in assay [2] is -6%.
With `CC(C)c1cccc(C(C)C)c1NC(=O)OCC(NCc1ccc(N(C)C)cc1)c1ccccc1.Cl` (stereo unspecified), the Change in assay [2] was -23%.
`CC(C)c1cccc(C(C)C)c1NC(=O)NCC(NCc1cccnc1)c1ccccc1` (stereo unspecified): in assay [1], the IC50 was determined as 370 nM. Moreover, the Change in assay [2] is listed as -26%.
In assay [1], `CCCCCCCCCCCC(=O)NC(CNC(=O)Oc1c(C(C)C)cccc1C(C)C)c1ccccc1` (single isomer, unassigned; (-)) gave an IC50 of 51 nM. In assay [2], the Change is recorded as 25%.
In turn, `CC(C)c1cccc(C(C)C)c1NC(=O)NCC(NCc1cccs1)c1ccccc1` (single isomer, unassigned; (+)) came in with an IC50 in assay [1] of 51 nM. Moreover, in assay [2], the Change was -19%.
As for `CC(C)c1cccc(C(C)C)c1NC(=O)NCC(NCC1CC1)c1ccccc1` (single isomer, unassigned; (-)), in assay [1], the IC50 came out at 64 nM. Further, the Change in assay [2] is -51%.
`CCCCCCCCCCCCCCCCCC(=O)NC(CNC(=O)Nc1c(C(C)C)cccc1C(C)C)c1ccccc1` (stereo unspecified): the IC50 in assay [1] was determined as 1700 nM. Besides, the Change in assay [2] was 8%.
Consider `CC(C)c1cccc(C(C)C)c1NC(=O)NCC(NC(=O)c1cc2ccccc2[nH]1)c1ccccc1` (stereo unspecified), for which inhibition in assay [1] was half-maximal at 2300 nM (IC50). The Change in assay [2] was -3%.
For `CCCCCCCCCC(=O)NC(CNC(=O)Nc1c(C(C)C)cccc1C(C)C)c1ccccc1` (stereo unspecified), in that order: 590 nM and -29%.
In the case of `COc1ccc(C(=O)NC(C)(C)CNC(=O)Nc2c(C(C)C)cccc2C(C)C)cc1`, the Change in assay [2] is -9%.
Regarding `CC(C)c1cccc(C(C)C)c1NC(=O)NCC(CN(C)Cc1ccccc1)c1ccccc1` (stereo unspecified), the IC50 in assay [1] was over 10000 nM.
On to `CC(C)c1cccc(C(C)C)c1NC(=O)NCC(NC(=O)CCCCCN(CCO)CCO)c1ccccc1` (stereo unspecified), for which, in assay [1], the IC50 is 2800 nM. In assay [2], the Change is given as -4%.
For `CCCCCCCCCC(=O)NC(CNC(=O)Oc1c(C(C)C)cccc1C(C)C)c1ccccc1` (racemic) the same measures were 760 nM and 25%.
For `CC(C)c1cccc(C(C)C)c1NC(=O)NCC(NC(=O)c1cccc2ccccc12)c1ccccc1` (stereo unspecified) the same measures were 970 nM and -14%.
For `CC(C)c1cccc(C(C)C)c1NC(=O)NCC(NCc1ccccn1)c1ccccc1` (stereo unspecified), in that order: 140 nM and -15%.
Regarding `CC(C)c1cccc(C(C)C)c1NC(=O)NCC(NCc1ccc(N(C)C)cc1)c1ccccc1` (single isomer, unassigned; (-)), the IC50 in assay [1] is 150 nM. For the same compound, the Change in assay [2] is recorded as -45%.
As for `CC(C)c1cccc(C(C)C)c1NC(=O)NCC(NCc1ccncc1)c1ccccc1` (single isomer, unassigned; (+)), the IC50 in assay [1] came out at 1200 nM. Also, in assay [2], the Change is given as -19%.
`CC(C)c1cccc(C(C)C)c1NC(=O)NCC(NCc1ccoc1)c1ccccc1` (stereo unspecified): the IC50 in assay [1] is 48 nM. Moreover, the Change in assay [2] is given as -38%.
For `CC(C)c1cccc(C(C)C)c1NC(=O)NCC(NCc1ccco1)c1ccccc1` (single isomer, unassigned; (-)), in that order: 48 nM and -18%.
For `CC(C)c1cccc(C(C)C)c1NC(=O)NCC(NC(=O)c1ccc(C(F)(F)F)cc1)c1ccccc1` (stereo unspecified), in that order: 510 nM and -9%.
For `CC(C)c1cccc(C(C)C)c1NC(=O)NCC(NCc1ccc(O)c(CN(C)C)c1)c1ccccc1` (single isomer, unassigned; (-)) the same measures were 490 nM and -46%.
Turning to `CCCCCCCCCCC(C)(C)C(=O)Nc1c(OC)cc(OC)cc1OC` [CL-976], the Change in assay [2] is given as -44%.
In assay [1], `CC(C)c1cccc(C(C)C)c1NC(=O)NCC(NCc1ccc(N(C)C)cc1)c1ccccc1` (stereo in doubt; 9n(+)) yielded an IC50 of 60 nM. In assay [2], the Change is on record as -56%.
With `COc1ccc(CNC(CNC(=O)Nc2c(C(C)C)cccc2C(C)C)c2ccccc2)cc1` (single isomer, unassigned; (-)), the IC50 in assay [1] stood at 39 nM. The Change in assay [2] was -45%.
`COc1ccc(CNC(CNC(=O)Nc2c(C(C)C)cccc2C(C)C)c2ccccc2)cc1` (racemic) showed an IC50 in assay [1] of 48 nM. The Change in assay [2] was -54%.
For the compound `CCCCCCNC(CNC(=O)Nc1c(C(C)C)cccc1C(C)C)c1ccccc1` (racemic), the IC50 in assay [1] turned out to be 49 nM. The Change in assay [2] is reported as -41%.
For `COc1ccc(C(=O)NC(CNC(=O)Nc2c(C(C)C)cccc2C(C)C)c2ccccc2)cc1` (stereo unspecified), in that order: 330 nM and -7%.
For `COc1ccc(CNC(CNC(=O)Nc2c(C(C)C)cccc2C(C)C)C(C)C)cc1` (single isomer, unassigned; (-)) the same measures were 80 nM and -41%.
On to `Cc1ccc(CNC(CNC(=O)Nc2c(C(C)C)cccc2C(C)C)c2ccccc2)cc1` (racemic), for which the IC50 in assay [1] stood at 52 nM. Moreover, the Change in assay [2] is on record as -45%.
In the case of `CCCCCCCCCCCC(=O)NC(CNC(=O)Nc1c(C(C)C)cccc1C(C)C)c1ccccc1` (stereo unspecified), in assay [1], half-maximal inhibition (IC50) was put at 77 nM. The Change in assay [2] was -16%.
As to `CC(C)c1cccc(C(C)C)c1NC(=O)NCC(NCc1cccc([N+](=O)[O-])c1)c1ccccc1` (single isomer, unassigned; (-)), in assay [1], the IC50 was determined as 45 nM. Moreover, the Change in assay [2] is given as -32%.
In assay [1], `CCCCCCCCCCCCCCCCCCNC(CNC(=O)Nc1c(C(C)C)cccc1C(C)C)c1ccccc1` (racemic) came in with an IC50 of 230 nM. In addition, the Change in assay [2] was -3%.
In assay [1], `CC(C)c1cccc(C(C)C)c1NC(=O)NCC(NCc1ccccc1)c1ccccc1` (single isomer, unassigned; (-)) yielded an IC50 of 33 nM. Moreover, in assay [2], the Change is recorded as -29%.
With `COc1ccc(CNC(CNC(=O)Nc2c(C(C)C)cccc2C(C)C)Cc2ccccc2)cc1` (single isomer, unassigned; (-)), in assay [1], the IC50 turned out to be 270 nM. Besides, in assay [2], the Change is -30%.
For `CC(C)c1cccc(C(C)C)c1NC(=O)NCC(NC(=O)c1ccc2ccccc2n1)c1ccccc1` (stereo unspecified) the same measures were 150 nM and -31%.
On to `COc1ccc(C(=O)NC(CNC(=O)Nc2c(C(C)C)cccc2C(C)C)C2CCCCC2)cc1` (racemic), for which the IC50 in assay [1] amounted to 250 nM. The Change in assay [2] is listed as -15%.
In turn, `CCCCCCC(=O)NC(COC(=O)Nc1c(C(C)C)cccc1C(C)C)c1ccccc1` (stereo in doubt; 34a(-)) had an IC50 in assay [1] of 570 nM. The Change in assay [2] is -2%.

The values above are taken from ChEMBL document CHEMBL1127542, “Inhibitors of acyl-CoA:cholesterol O-acyl transferase (ACAT) as hypocholesterolemic agents. 8. Incorporation of amide or amine functionalities into a series of disubstituted ureas and carbamates. Effects on ACAT inhibition in vitro and efficacy in vivo” (J Med Chem, 1994).
